Assay results taken from ChEMBL document CHEMBL6127074, “Isolation and Characterization of the Cyanobacterial Macrolide Glycoside Moorenaside, an Anti-Inflammatory Analogue of Aurisides Targeting the Keap1/Nrf2 Pathway” (J Nat Prod, 2024).
Each block holds one molecule with its values, some of them ahead of it. Calls of active or inactive are those of the source. The rule behind the calls is not given here.

Key:
[1] = system: RAW264.7; test: Anti-inflammatory activity in LPS induced mouse RAW264.7 cells assessed as reduction in NO production at 32 uM preincubated for 1 hr followed by LPS stimulation and measured after 24 hrs by Griess reagent based plate reader assay; format: functional, cell-based; conditions: time 25.0 hrs
Procedure, shortened: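 RAW264.7 cells seeded 20,000/well, pretreated 1 h with half-log dilutions from 32 μM (0.5% DMSO vehicle), then stimulated with LPS 1 μg/mL. Unstimulated controls were included. After 24 h the supernatant was mixed with Griess reagent and absorbance read at 540 nm. NO was calculated from a nitrite standard curve. Mean ± SD, n = 3, t-test against DMSO + LPS.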

[2] = system: RAW264.7; test: Anti-inflammatory activity in LPS induced mouse RAW264.7 cells assessed as fold increase in Nqo1 transcript level at 32 uM preincubated for 1 hr followed by LPS stimulation and measured after 12 hrs by TaqMan analysis; format: functional; conditions: time 13 hrs
Procedure, shortened: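 RAW264.7 cells seeded 175,000/well, given fresh medium, pretreated 1 h with half-log dilutions from 32 μM (0.5% DMSO vehicle), then stimulated with LPS 1 μg/mL for 12 h. Unstimulated wells were run alongside. RNA was extracted and reverse transcribed with oligo(dT), then measured by TaqMan qPCR for Nqo1 and iNos with actin as the endogenous control. Mean ± SD, n = 3, two-tailed unpaired t-test against DMSO + LPS.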

[3] = system: HEK293; test: Cytotoxicity against HEK293 ARE-luc cells at 1 to 32 uM incubated for 24 hrs by MTT assay; format: toxicity, cell-based; conditions: human, hek293, 24 h, dose 1-32 µM
Procedure, shortened: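 HEK293 ARE-luc cells seeded 10,000/well and left overnight, then treated with half-log dilutions from 32 μM, tBHQ 10 μM, or 0.5% DMSO for 24 h. Viability was read by MTT; mean ± SD, n = 3.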

[4] = system: RAW264.7; test: Cytotoxicity against mouse RAW264.7 cells at 32 uM incubated for 24 hrs by MTT assay; format: toxicity, cell-based; conditions: raw264.7, 24 h
Procedure, shortened: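 RAW264.7 cells seeded 20,000/well and treated for 24 h with half-log dilutions from 32 μM together with LPS 1 μg/mL (0.5% DMSO vehicle). Viability was read by MTT in parallel with the NO assay; mean ± SD, n = 3.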

[5] = system: HEK293; test: Activation of Nrf2-ARE pathway in HEK293 cells transfected with firefly luciferase reporter assessed as fold increase in Nrf2 activity at 10 uM incubated for 24 hrs by ARE luciferase reporter gene based microplate reader assay; format: cell-based; conditions: Homo sapiens, filed as activator
Procedure, shortened: (§1)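 HEK293 cells stably carrying an ARE-driven firefly luciferase reporter, grown in DMEM with 10% FBS at 37 °C and 5% CO2, seeded 10,000/well and left overnight. Half-log serial dilutions from 32 μM were added, with tBHQ (10 μM) as positive control and 0.5% DMSO as vehicle. Luminescence was read with BriteLite reagent after 24 h and expressed as fold activity; n = 3.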

[6] = system: HCT-116; test: Antiproliferative activity against human HCT-116 cells assessed as cell viability at 32 uM incubated for 48 hrs by MTT assay; conditions: HCT-116, 48 h
[7] = system: HEK293; test: Activation of Nrf2-ARE pathway in HEK293 cells transfected with firefly luciferase reporter assessed as fold increase in Nrf2 activity at 32 uM incubated for 24 hrs by ARE luciferase reporter gene based microplate reader assay; format: cell-based; conditions: Homo sapiens, filed as activator; procedure, shortened: as §1
[8] = system: LoVo; test: Antiproliferative activity against human LoVo cells; format: functional, cell-based
[9] = system: KB; test: Antiproliferative activity against human KB cells; format: functional, cell-based
[10] = system: Trypanosoma brucei rhodesiense; test: Antiparasitic activity against Trypanosoma brucei rhodesiense; format: functional, organism-based

Structure (SMILES): CO[C@@H]1[C@@H](O)[C@@H](OC)[C@H](O[C@@H]2C[C@H]3O[C@@](O)(C2)[C@H](C)C(=O)O[C@@H](/C=C/C=C/Br)C/C(C)=C/C(=O)C3(C)C)O[C@H]1C
Activity [1]: Active | fold change (FC) [2]: 5 | Activity [3]: Non-Toxic | Activity [4]: Non-Toxic | fold change (FC) [5]: 2.5 | viability at 32 µM [6]: 55% | fold change (FC) [7]: 7.7

IC50 [8]: 15 µM | IC50 [9]: 4.3 µM
Structure (SMILES): CO[C@@H]1[C@@H](OC)[C@@H](O)[C@H](O[C@H]2C[C@@]3(O)CC(=O)O[C@@](C)(CC/C=C/C=C/Br)C[C@H](O)[C@@H](C)CC[C@H](O3)[C@@H]2C)O[C@H]1C

IC50 [10]: 11 µM
Structure (SMILES): C=CCCC/C=C/C=C/[C@H]1OC(=O)C[C@@H]2O[C@H](C[C@H](O)C[C@H](C)C[C@@H](O)C1(C)C)C[C@H](O[C@@H]1OC[C@@H](OC)[C@H](O)[C@H]1O)C2(C)C

IC50 [10]: 11 µM
Structure (SMILES): CCCCC/C=C/C=C/[C@H]1OC(=O)C[C@@H]2O[C@H](C[C@H](O)C[C@H](C)C[C@@H](O)C1(C)C)C[C@H](O[C@@H]1OC[C@@H](OC)[C@H](O)[C@H]1O)C2(C)C
